Test results as given in ChEMBL document CHEMBL1138601, “Diversity-oriented synthesis of a cytisine-inspired pyridone library leading to the discovery of novel inhibitors of Bcl-2” (Bioorg Med Chem Lett, 2009).

How the values were obtained:
[1] = molecular target: Bcl-2-like protein 1 (Homo sapiens, UniProt Q07817); assay: Displacement of fluorescently-tagged BH3 peptide from Bcl-XL by chemiluminescent nitrogen detection method
Summary of the method: (§1)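 Solution-phase competition binding in HTS format. Inhibitors compete with a fluorescently tagged BH3 peptide for Bcl-2 or Bcl-xL. Library compounds were first screened at one fixed concentration. Hits exceeding three standard deviations above assay error were then run in a multi-point dilution series, and Ki values were derived from that series.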

[2] = molecular target: Apoptosis regulator Bcl-2 (Homo sapiens, UniProt P10415); assay: Displacement of fluorescently-tagged BH3 peptide from Bcl-2 by chemiluminescent nitrogen detection method; summary of the method: as §1
Chain of Apoptosis regulator Bcl-2 (P10415 whole entry): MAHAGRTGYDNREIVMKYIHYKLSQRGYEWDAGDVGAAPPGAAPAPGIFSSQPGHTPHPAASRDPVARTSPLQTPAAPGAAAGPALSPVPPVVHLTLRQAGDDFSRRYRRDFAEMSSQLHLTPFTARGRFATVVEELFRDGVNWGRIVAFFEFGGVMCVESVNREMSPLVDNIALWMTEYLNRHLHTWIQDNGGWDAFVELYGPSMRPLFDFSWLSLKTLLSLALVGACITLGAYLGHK

Chain of Bcl-2-like protein 1 (Q07817 whole entry): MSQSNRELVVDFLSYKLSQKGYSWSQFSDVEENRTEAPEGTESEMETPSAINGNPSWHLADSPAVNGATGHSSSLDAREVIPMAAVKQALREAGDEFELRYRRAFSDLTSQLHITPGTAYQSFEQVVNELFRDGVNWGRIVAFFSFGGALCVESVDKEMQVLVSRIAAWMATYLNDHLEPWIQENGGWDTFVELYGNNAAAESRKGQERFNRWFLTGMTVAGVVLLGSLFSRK

SMILES	Ki [1]	Ki [2]
CN(C)CCNC(=O)[C@H]1[C@H](CO)[C@H]2Cn3c(cccc3=O)[C@@H]1N2c1nc(-c2ccc(Cl)cc2)c(-c2ccccc2)s1	6.6 µM	1.3 µM
O=C(NCCCN1CCCC1)[C@H]1[C@H](CO)[C@H]2Cn3c(cccc3=O)[C@@H]1N2c1nc(-c2ccc(Cl)cc2)c(-c2ccccc2)s1	7.8 µM	1.6 µM
CN(C)CCNC(=O)[C@@H]1[C@@H](CO)[C@@H]2Cn3c(cccc3=O)[C@H]1N2c1nc(-c2ccc(Cl)cc2)c(-c2ccccc2)s1	5.7 µM	2 µM
O=C(N[C@@H]1CCN(Cc2ccccc2)C1)[C@H]1[C@H](CO)[C@H]2Cn3c(cccc3=O)[C@H]2N1CC1CCCCC1	> 100 µM	7.8 µM
O=C(N[C@H]1CCN(Cc2ccccc2)C1)[C@H]1[C@H](CO)[C@H]2Cn3c(cccc3=O)[C@H]2N1CC1CCCCC1	> 100 µM	4.1 µM
O=C(NC1Cc2ccccc2C1)[C@H]1[C@H](CO)[C@H]2Cn3c(cccc3=O)[C@H]2N1CC1CCCCC1	> 100 µM	5.4 µM
O=C(NCc1ccc(Oc2ccccc2)cc1)[C@H]1[C@H](CO)[C@H]2Cn3c(cccc3=O)[C@H]2N1CC1CCCCC1	> 100 µM	8.4 µM
O=C(NCCCN1CCCC1)[C@@H]1[C@@H](CO)[C@@H]2Cn3c(cccc3=O)[C@H]1N2c1nc(-c2ccc(Cl)cc2)c(-c2ccccc2)s1	5.7 µM	3 µM
O=C([C@@H]1[C@@H](CO)[C@@H]2Cn3c(cccc3=O)[C@@H]2N1Cc1ccc(Oc2ccccc2)cc1)N1CCC(c2ccc(F)cc2)CC1	> 100 µM	6.8 µM
O=C(NCCN1CCCCC1)[C@@H]1[C@@H](CO)[C@@H]2Cn3c(cccc3=O)[C@H]1N2c1nc(-c2ccc(Cl)cc2)c(-c2ccccc2)s1	6 µM	2.5 µM
COCCNC(=O)[C@@H]1[C@@H](CO)[C@@H]2Cn3c(cccc3=O)[C@H]1N2c1nc(-c2ccc(Cl)cc2)c(-c2ccccc2)s1	> 100 µM	4.3 µM
COCCNC(=O)[C@H]1[C@H](CO)[C@H]2Cn3c(cccc3=O)[C@@H]1N2c1nc(-c2ccc(Cl)cc2)c(-c2ccccc2)s1	> 100 µM	14 µM
O=C([C@@H]1[C@@H](CO)[C@@H]2Cn3c(cccc3=O)[C@@H]2N1Cc1ccc(Cl)c(Cl)c1)N1CCC(Cc2ccccc2)CC1	> 100 µM	1.2 µM
O=C([C@@H]1[C@@H](CO)[C@@H]2Cn3c(cccc3=O)[C@@H]2N1Cc1ccc(Oc2ccccc2)cc1)N1CCC(Cc2ccccc2)CC1	> 100 µM	5.2 µM
O=C(NCCN1CCCCC1)[C@H]1[C@H](CO)[C@H]2Cn3c(cccc3=O)[C@@H]1N2c1nc(-c2ccc(Cl)cc2)c(-c2ccccc2)s1	11 µM	1.5 µM
O=C([C@@H]1[C@@H](CO)[C@@H]2Cn3c(cccc3=O)[C@@H]2N1Cc1ccc(Cl)c(Cl)c1)N1CCC(c2ccc(F)cc2)CC1	> 100 µM	2.2 µM
